This is a sample that favours compounds with a hit; in the whole collection about 2.1% have one here.
bovine MsrA act: activates bovine MsrA enzyme. purified bovine MsrA, absorbance read-out. activation, % at 10.6 µM. actives 0.3% (n = 360,000). AID 602163; in the data active = activation above about 7.5%;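 also: 0% = vehicle and 100% = reference activator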
PKA-R2B act: activators of human PKA-R2B complex | P22694+P31323 | PKA-R2B holoenzyme dissociation, Cy5-IP20 fluorescence polarization; R2B truncated from residue 108, S112A mutant; 0% DMSO only, 100% 113 µM cGMP | activation, % at 11.4 µM | actives 0.079% (n = 340,000) | AID 504700;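 active = activation above a cutoff set at the mean over all compounds plus 3 SD, cut at about 18% in these data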;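 also: higher means more holoenzyme dissociation and a rise in polarization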
Target sequence (P31323 whole entry, looked up, other chains not shown, the tested form may be a part): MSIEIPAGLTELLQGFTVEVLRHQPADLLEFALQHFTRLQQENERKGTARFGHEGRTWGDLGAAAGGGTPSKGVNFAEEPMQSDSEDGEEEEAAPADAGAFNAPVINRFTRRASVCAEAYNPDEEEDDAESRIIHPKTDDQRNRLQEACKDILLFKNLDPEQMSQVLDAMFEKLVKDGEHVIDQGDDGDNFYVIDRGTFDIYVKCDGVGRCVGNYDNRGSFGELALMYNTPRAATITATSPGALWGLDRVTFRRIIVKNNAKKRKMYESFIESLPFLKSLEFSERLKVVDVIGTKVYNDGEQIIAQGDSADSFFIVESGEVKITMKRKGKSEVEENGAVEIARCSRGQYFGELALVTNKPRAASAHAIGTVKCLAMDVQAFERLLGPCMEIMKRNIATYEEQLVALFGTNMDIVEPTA
PKA-R1A act: PKA-R1A complex activation; P00514+P68181; PKA-R1A dissociation, Cy5-IP20 fluorescence polarization; scaled: DMSO 0%, 113 µM cGMP 100%; activation, % at 11.4 µM; actives 0.083% (n = 340,000);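 active = percent activation above the mean of all tested compounds plus 3 SD, cut at about 19% in these data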;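 also: higher means more PKAc released from R1A so a rise in polarization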
IMP-1 inhibitor: inhibitors of Pseudomonas aeruginosa IMP-1 metallo-beta-lactamase. purified IMP-1, nitrocefin hydrolysis, epi-absorbance fluorescence. inhibition, % at 5.6 µM. actives 0.45% (n = 290,000). AID 1556;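 active = inhibition above the mean plus 3 SD of all compounds in the same screening run, cut at about 4.5% in these data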;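 also: 0% = IMP-1 with DMSO and 100% = DMSO wells lacking enzyme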
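assay system = purified recombinant IMP-1 metallo-beta-lactamase enzyme | schedule = 15 min preincubation plus 25 min reaction at 25 °C | signal = Epi-absorbance fluorescence, 480 nm excitation, 530 nm emission | read-out basis = percent inhibition from optical density relative to buffer-blank wells | controls = IMP-1 with DMSO as 0%, enzyme-free DMSO as 100%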
VIM-2 inhibitor: blocks Pseudomonas aeruginosa VIM-2 metallo-beta-lactamase. purified VIM-2, nitrocefin hydrolysis, epi-absorbance fluorescence. inhibition, % at 5.6 µM. actives 0.89% (n = 290,000);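 active = inhibition above the mean of all tested compounds plus 3 SD, cutoff set per screening run, cut at about 7.5% in these data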;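 also: red hydrolysis product quenches plate fluorescence so inhibitors raise well fluorescence; 0% = enzyme with DMSO and 100% = DMSO without enzyme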
MsrA inh: inhibitors of bovine MsrA; purified bovine MsrA, absorbance read-out; inhibition, % at 15.5 µM; actives 0.75% (n = 360,000); AID 651718; in the data active = inhibition above about 4.5%;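 also: 0% = vehicle wells with enzyme and 100% = reference inhibitor wells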
* = called active by the depositor.

How did CCCCn1c(CCn2nc(C)c(Br)c2C)n[nH]c1=S do in these assays?
bovine MsrA act: 0.1; PKA-R2B act: -5.8; PKA-R1A act: -2.2; IMP-1 inhibitor: 1.1; VIM-2 inhibitor: 8.1*; MsrA inh: 0.0

How did CC(O)c1nc2ccc(C(=O)O)cc2[nH]1 (stereo unspecified) do in these assays?
bovine MsrA act: -0.7; PKA-R2B act: -0.3; PKA-R1A act: -15.2; IMP-1 inhibitor: 8.7*; VIM-2 inhibitor: 1.2; MsrA inh: -0.3

How did O=C(NN1C(=O)CSC1=S)C(=O)NN1C(=O)CSC1=S do in these assays?
bovine MsrA act: -5.6; PKA-R2B act: -9.2; PKA-R1A act: -0.4; IMP-1 inhibitor: 17.6*; VIM-2 inhibitor: 4.2; MsrA inh: 3.0

How did COC(=O)c1sc(S(=O)(=O)NCCCN(C)C)c(C(=O)OC)c1C do in these assays?
bovine MsrA act: -0.3; PKA-R2B act: 2.4; PKA-R1A act: 4.5; IMP-1 inhibitor: -1.6; VIM-2 inhibitor: -0.3; MsrA inh: -0.1

What do the screens show for `Cn1c(SCC(=O)Nc2ccccc2Cl)nnc1C1CC1`?
bovine MsrA act: -4.0; PKA-R2B act: -4.3; PKA-R1A act: 3.6; IMP-1 inhibitor: -1.4; VIM-2 inhibitor: 0.0; MsrA inh: -0.3

Results for COC(=O)c1cccnc1NC(=S)NNC(=O)c1ccccc1 ?
bovine MsrA act: -11.6; PKA-R2B act: -3.5; PKA-R1A act: -0.5; IMP-1 inhibitor: 11.2*; VIM-2 inhibitor: -6.0; MsrA inh: 0.7

Results for O=c1c2[nH]c3ccc(Br)cc3c2ncn1CCCn1ccnc1 ?
bovine MsrA act: 1.9; PKA-R2B act: 6.7; PKA-R1A act: -2.4; IMP-1 inhibitor: 5.9*; VIM-2 inhibitor: 5.4; MsrA inh: 0.8

Results for COC(=O)C1=C(C)N(C)C(=NCc2ccccc2C(F)(F)F)NC1c1cccc(F)c1 (stereo unspecified) ?
MsrA inh: -0.1

What do the screens show for `Cc1noc(C)c1CCC(=O)Nc1cc(Cl)ccc1C(=O)O`?
bovine MsrA act: -1.4; PKA-R2B act: -6.0; PKA-R1A act: -9.6; MsrA inh: -0.5

What do the screens show for `CNc1ccc(Br)cc(C(=O)/C=C/c2cccc(OC)c2)c1=O`?
bovine MsrA act: -4.3; PKA-R2B act: -7.1; PKA-R1A act: -3.2; IMP-1 inhibitor: 10.2*; VIM-2 inhibitor: 0.8; MsrA inh: 1.0

How did CCN1CCN(C(=O)C2=CC(c3ccc(C)cc3)=NS(=O)(=O)N2C)CC1 do in these assays?
bovine MsrA act: -2.4; PKA-R2B act: -0.7; PKA-R1A act: -2.5; IMP-1 inhibitor: -2.3; VIM-2 inhibitor: -0.1; MsrA inh: 3.1

How did Brc1ccccc1C1=Nn2c(nnc2-c2ccco2)SC1 do in these assays?
bovine MsrA act: -3.0; PKA-R2B act: -2.2; PKA-R1A act: 6.8; IMP-1 inhibitor: -2.5; VIM-2 inhibitor: 8.0*; MsrA inh: -0.6

What do the screens show for `NC(=O)c1ccc(Cl)c2ccccc12`?
bovine MsrA act: 0.1; PKA-R2B act: 8.3; PKA-R1A act: 5.9; IMP-1 inhibitor: 14.9*; VIM-2 inhibitor: -0.9; MsrA inh: 0.6

What do the screens show for `CC(=O)N1c2ccc(C)cc2C(c2ccccc2)CC1C` (stereo unspecified)?
bovine MsrA act: -1.1; PKA-R2B act: -2.0; PKA-R1A act: 1.0; IMP-1 inhibitor: 13.8*; VIM-2 inhibitor: 1.0; MsrA inh: 1.2

How did COCCNC(=O)c1cc2nc(-c3ccccc3)cc(C)n2n1 do in these assays?
bovine MsrA act: -9.1; PKA-R2B act: -7.5; PKA-R1A act: -2.2; IMP-1 inhibitor: -3.2; VIM-2 inhibitor: -0.9; MsrA inh: -0.4

What do the screens show for `CNC[C@@H]1Oc2ccc(NC(=O)Nc3c(C)noc3C)cc2CC(=O)N([C@H](C)CO)C[C@H]1C`?
bovine MsrA act: -6.4; PKA-R2B act: -6.0; PKA-R1A act: 4.4

What do the screens show for `OCCNCCNCc1ccc(-c2ccccc2)cc1`?
IMP-1 inhibitor: -1.6; VIM-2 inhibitor: 9.3*; MsrA inh: 0.1

Results for COc1ccc(C(=O)N/C(=C/c2cccs2)C(=O)NN)cc1OC ?
bovine MsrA act: -2.1; PKA-R2B act: -7.5; PKA-R1A act: -6.1; IMP-1 inhibitor: -2.5; VIM-2 inhibitor: -2.2; MsrA inh: 0.4

What do the screens show for `O=C(/C=C/c1ccc2c(c1)OCO2)Nc1c(C(=O)O)[nH]c2ccccc12`?
bovine MsrA act: -2.4; PKA-R2B act: -8.5; PKA-R1A act: -8.2; IMP-1 inhibitor: -1.1; VIM-2 inhibitor: -0.4; MsrA inh: 4.7*

Results for CS(=O)(=O)Nc1ccc(C(=O)NCCSCc2ccccc2)cc1 ?
bovine MsrA act: 2.2; PKA-R2B act: -3.4; PKA-R1A act: 9.4; IMP-1 inhibitor: -1.8; VIM-2 inhibitor: -0.1; MsrA inh: 1.6

Results for O=c1[nH]cncc1OCc1ccccc1 ?
bovine MsrA act: 5.0; PKA-R2B act: 9.2; PKA-R1A act: -3.6; MsrA inh: -1.6

How did C=CCn1c(-c2sccc2C)n[nH]c1=S do in these assays?
bovine MsrA act: 3.7; PKA-R2B act: -3.2; PKA-R1A act: 8.6; IMP-1 inhibitor: -3.5; VIM-2 inhibitor: 8.8*; MsrA inh: 0.1

How did Cc1c(CCC(=O)O)c(=O)oc2c(C)c3occ(-c4ccc(Cl)cc4)c3cc12 do in these assays?
bovine MsrA act: -3.8; PKA-R2B act: 8.3; PKA-R1A act: -3.3; IMP-1 inhibitor: 5.3*; VIM-2 inhibitor: 6.6; MsrA inh: 0.9

Results for Cc1[nH]n2cnnc2c(=O)c1Br ?
bovine MsrA act: -7.3; PKA-R2B act: 0.4; PKA-R1A act: -3.5; IMP-1 inhibitor: -1.3; VIM-2 inhibitor: -0.5; MsrA inh: -1.1

How did O=C(CN1C(=O)/C(=C/c2ccccc2F)SC1=S)NC1C=CS(=O)(=O)C1 (stereo unspecified) do in these assays?
bovine MsrA act: -1.3; PKA-R2B act: -7.5; PKA-R1A act: -13.2; IMP-1 inhibitor: 7.0*; VIM-2 inhibitor: 0.5; MsrA inh: 0.7

Results for Cc1sc2ncnc(NCC(O)c3ccccc3)c2c1C (stereo unspecified) ?
bovine MsrA act: -0.8; PKA-R2B act: 4.0; PKA-R1A act: -0.7; IMP-1 inhibitor: 1.0; VIM-2 inhibitor: 4.6; MsrA inh: 1.1

What do the screens show for `COc1ccc(/C=N/NC(=S)Nc2ccccc2)cc1COc1ccc(Br)cc1`?
bovine MsrA act: -3.8; PKA-R2B act: -4.8; PKA-R1A act: -4.6; IMP-1 inhibitor: -1.7; VIM-2 inhibitor: -3.3; MsrA inh: 1.8

How did Cc1nnc2ccc(-c3cccc(NC(=O)c4ccc(Br)o4)c3)nn12 do in these assays?
bovine MsrA act: -1.0; PKA-R2B act: -1.0; PKA-R1A act: 5.3; IMP-1 inhibitor: -2.9; VIM-2 inhibitor: 10.2*; MsrA inh: 1.0

What do the screens show for `S=c1nc(-c2ccccc2)[nH]n1-c1ccccc1`?
bovine MsrA act: 2.2; PKA-R2B act: 0.8; PKA-R1A act: -0.3; IMP-1 inhibitor: -2.3; VIM-2 inhibitor: -3.1; MsrA inh: 1.1

Results for O=C(NC(Cc1cn(Cc2ccccc2)cn1)C(=O)O)OCC1c2ccccc2-c2ccccc21 (stereo unspecified) ?
bovine MsrA act: -4.1

Source: PubChem BioAssay (The Scripps Research Institute Molecular Screening Center)
